In the library only some 2% were active in any assay of this set; here they are far more common.
PvdQ inh: P. aeruginosa PvdQ acylase inhibition | purified PvdQ acylase, fluorescence plate reader | inhibition, % at 10 µM | 0.063% of 340,000 active | AID 488965; in the data active means inhibition above about 30%, passing the limit was not always enough
PLCg1 inh: inhibitors of human phospholipase C gamma1; P19174; purified PLC-gamma1, fluorogenic substrate, fluorescence; inhibition, % at 12.2 µM; 0.84% of 370,000 active; AID 720700; in the data active means inhibition above about 9.5%
VIM-2 inh: inhibitors of Pseudomonas aeruginosa VIM-2 metallo-beta-lactamase; 0.89% of 290,000 active; inhibition, % at 5.6 µM; purified VIM-2, nitrocefin hydrolysis, epi-absorbance fluorescence;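 active means inhibition above the mean of all tested compounds plus 3 SD, cutoff set per screening run, cut at about 7.5% in these data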;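 further: red hydrolysis product quenches plate fluorescence so inhibitors raise well fluorescence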
PLC-beta3 inh: blocks human PLC-beta3 enzyme activity | AID 720704 | 0.18% of 370,000 active | Purified PLC-beta3, fluorogenic substrate, fluorescence | Q01970 | inhibition, % at 12.2 µM
IMP-1 inhibitor: inhibitors of Pseudomonas aeruginosa IMP-1 metallo-beta-lactamase; purified IMP-1, nitrocefin hydrolysis, epi-absorbance fluorescence; inhibition, % at 5.6 µM; 0.45% of 290,000 active; AID 1556;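 active means inhibition above the mean plus 3 SD of all compounds in the same screening run, cut at about 4.5% in these data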
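Test system: recombinant IMP-1 enzyme, purified / Medium: HEPES buffer pH 7.1 with ZnSO4 and Brij 35 / Doses: single dose, 5.6 µM / Times: 25 °C, 15 min preincubation, 25 min reaction / Detection: Epi-absorbance via hydrolysed-nitrocefin quenching of white-plate fluorescence, 480/530 nm, EDTA stop / Evaluation: percent inhibition from optical density relative to buffer-blank wells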
PLCgamma1 ctr: PLC-gamma1 inhibition, counter-screen for PLC-beta3 hits | shares compounds with PLCg1 inh | purified PLC-gamma1, fluorogenic substrate, fluorescence | inhibition, % at 12.3 µM | 3.1% of 3,300 active; in the data active means inhibition above about 9.5%
PLCbeta3 conf: human PLC-beta3 inhibition, confirmation; 1% of 3,300 active; purified PLC-beta3, fluorogenic substrate fluorescence; inhibition, % at 12.3 µM; shares compounds with PLCg1 inh
Numbers stand for hits; – = inactive; · = no result shown. Unless noted, no stated cut-off is given here; in the data, active means inhibition above about 11%; inactive means the rest.

SMILES	PvdQ inh	PLCg1 inh	VIM-2 inh	PLC-beta3 inh	IMP-1 inhibitor	PLCgamma1 ctr	PLCbeta3 conf
COc1ccc(/C=C(\C)C(=O)c2c(C)cc(C)[nH]c2=O)cc1	–	–	·	–	·	·	·
O=C(CCc1ccccc1)N[C@H]1[C@@H](OC(=O)C2CC2)CCC[C@@]12C(=O)N(Cc1ccccc1)c1ccccc12	·	–	·	–	·	·	·
COc1ccc(-c2nn3c(-c4cccc(C)c4)nnc3s2)cc1OC	–	–	–	–	–	·	·
C=CCN(CC#Cc1ccc(C(F)(F)F)cc1)Cc1ccc(OC)cc1OC	·	–	·	–	·	·	·
O=C(CCSc1ccccc1Cl)Nc1cccc([N+](=O)[O-])c1	–	11	–	–	–	–	–
COc1ccc(N2C(=O)C(Cl)=C(Nc3ccccc3OC)C2=O)cc1	–	9.5	–	13	–	–	–
O=c1cc(CN2CCN(c3ccccc3F)CC2)c2cc3c(cc2o1)CCCC3	–	–	–	–	–	·	·
N=c1sccn1CC(=O)NCCc1ccc(Cl)cc1	–	10.1	–	–	–	–	–
COC(=O)c1sccc1S(=O)(=O)Nc1ccc(N2CCCCC2)cc1	–	9.6	–	–	–	–	–
COc1ccc(-n2c(N)c(Br)c(=O)[nH]c2=O)cc1	–	11	–	–	–	–	–
O=C(NC(c1ccc(-c2ccccc2)cc1)c1cnccn1)C1CCN(Cc2ccc(Cl)c(Cl)c2)CC1 (stereo unspecified)	·	–	·	–	·	·	·
COC(=O)[C@]12C[C@H](CC(=O)NCc3cccs3)C(=O)N(Cc3ccco3)C1=C[C@H](COCc1ccccc1)O[C@@H]2C	·	–	·	–	·	·	·
COC(=O)[C@]12C[C@H](CC(=O)NCCc3ccccc3OC)C(=O)N(Cc3ccco3)C1=C[C@H](C1CCCC1)O[C@@H]2C	·	–	·	–	·	·	·
CCOC(=O)C(NC(=O)CC)(Nc1ccc(S(N)(=O)=O)cc1)C(F)(F)F (stereo unspecified)	–	–	–	–	–	·	·
CC(C)CSc1nnc2c3ccccc3n(C)c2n1	–	–	–	–	–	·	·
Cn1c(=O)[nH]c(=O)c2c1nc(SCCN1CCOCC1)n2CCCc1ccccc1	–	–	–	12	–	–	–
O=C(NCc1cccs1)C1CCN(c2nc3ccccc3o2)CC1	–	9.7	–	–	–	–	–
Cc1cc(C)c(C)c(S(=O)(=O)N2CCC(C(=O)NCc3cccs3)CC2)c1C	·	11.6	·	–	·	–	–
COCCCNc1nc(N)c([N+](=O)[O-])c(NCc2ccccc2)n1	–	10	–	–	–	–	–
Cn1c(=NC(=O)C2CC2)sc2cccc(F)c21	–	11.1	–	–	–	–	–
COc1cccc(Nc2cc(N3CCOCC3)c3nonc3c2[N+](=O)[O-])c1	–	10	–	–	–	–	–
O=C(O)CC(c1ccccc1)n1cccc1 (stereo unspecified)	–	–	–	–	–	·	·
COc1cccc(-c2cc(C(=O)NCC3CCCO3)c3cc(Br)cc(C)c3n2)c1 (stereo unspecified)	–	–	–	–	–	·	·
Nc1nc2c(ncn2[C@@H]2O[C@H](C(=O)N[C@H](Cc3ccccc3)C(=O)NCc3ccc4c(c3)OCO4)[C@@H](O)[C@H]2O)c(=O)[nH]1	·	–	·	–	·	·	·
CCOc1ccc(C(=O)Nc2ccc(N3CCN(C(=O)c4ccco4)CC3)cc2)cc1Br	–	–	·	–	·	·	·
SMILES	PvdQ inh	PLCg1 inh	VIM-2 inh	PLC-beta3 inh	IMP-1 inhibitor	PLCgamma1 ctr	PLCbeta3 conf
O=C(c1ccccc1)N1CCN(C2CCCCCC2)CC1	–	13.9	–	–	–	–	–
CCC(C)N(C(=O)Cn1nc(Cc2ccncc2)c2ccccc2c1=O)C(C)CC (stereo unspecified)	·	–	·	–	·	·	·
COc1ccc(CN2CCOCCOCCOCC2)cc1	–	–	–	13	–	–	–
Cc1ccc(C(=O)N(C)[C@H]2C[C@H]3c4[nH]c5c(-c6cccc(C)c6)cccc5c4CCN3C[C@H]2[C@H](C)O)cc1	·	–	·	–	·	·	·
CCc1c(-c2ccccc2Br)ncn1CCc1ccccc1OC	·	–	·	–	·	·	·
CCOP(=O)(OCC)c1ccc2c(c1)C(=O)c1ccccc1-2	·	–	·	–	·	·	·
CNc1ncc(C(=O)C(C)(C)C)s1	–	11.4	–	–	–	–	–
CC(=O)c1ccc(NC(=O)NNS(=O)(=O)c2ccc([N+](=O)[O-])cc2)cc1	–	–	–	–	–	·	·
O=C(O)c1ccc(OCc2occc2C(=O)O)cc1	–	13	–	–	–	–	–
Cn1cc(CN2CCC(C(=O)NC(c3ccc(-c4ccccc4)cc3)c3cnccn3)CC2)c2ccccc21 (stereo unspecified)	·	12	·	–	·	–	–
Cc1ccc(-c2nn3c(C)nnc3c3ccccc23)cc1S(=O)(=O)NCc1ccccc1	–	–	–	–	–	·	·
O=C(NCc1ccco1)c1cccc(F)c1	–	10	–	–	–	–	–
COc1ccccc1NC(=O)c1ccccc1S(=O)(=O)c1ccccc1[N+](=O)[O-]	–	–	–	–	–	·	·
CCCCCn1c(N2CCC(Cc3ccccc3)CC2)nc2c1c(=O)[nH]c(=O)n2C	–	·	–	·	–	·	·
CN(Cc1ccco1)C(=O)CN1C(=O)C2(OCCCO2)c2ccccc21	·	–	·	–	·	·	·
Cc1ccc(-n2[nH]c(C)c(C=Nc3ccc4[nH]c(=O)[nH]c4c3)c2=O)cc1	–	–	–	–	–	·	·
CCn1c(=S)sc2c(=O)n(CC(=O)Nc3ccccc3)c(C)nc21	–	–	–	–	–	·	·
COC(=O)[C@]12C[C@H](CC(=O)N3CCN(C(=O)C4CC4)CC3)C(=O)N(Cc3ccc(Cl)cc3Cl)C1=C[C@H](C(C)C)O[C@@H]2C1CC1	·	–	·	–	·	·	·
Cc1cccc(Cl)c1-n1nnnc1C1(C)CSCC(=O)N1Cc1ccc(F)cc1 (stereo unspecified)	·	–	·	–	·	·	·
COc1ccc(OC)c(S(=O)(=O)N2CCCCC2C(=O)N2CCN(c3ccccc3F)CC2)c1 (stereo unspecified)	·	–	·	–	·	·	·
CCN(CC)S(=O)(=O)c1cc([N+](=O)[O-])ccc1NNC(=O)Nc1ccc(F)cc1	–	–	–	–	–	·	·
C/C(=N\Nc1ccc(S(=O)(=O)N2CCOCC2)cc1[N+](=O)[O-])C(C)C	–	10	–	–	–	–	–
COC(=O)Cc1nnn2c1[C@@H](C)[C@@H](c1ccccc1Br)O[C@@H](C)C2	·	–	·	–	·	·	·
COC(=O)CCCCCCCCC(O)CN1CCCCC1 (stereo unspecified)	–	–	–	12.4	–	–	–

Screening data as filed in PubChem.
